# Paper PMC6032914 (Clinical Pharmacology in Drug Development, 2018)
# Where two headings read alike, the source gives them in different places.
# How the values were obtained:
# [1] = Gefitinib pharmacokinetics; assay type: in vivo; conditions: human, plasma, oral, Tmax (h), mean (SD), gefitinib 250 mg daily with ficlatuzumab 20 mg/kg
# [2] = Ficlatuzumab antidrug antibody; assay type: in vivo, human
# [3] = cited from earlier work
# serum HGF = experiment: Serum HGF pharmacodynamic marker; assay type: in vivo, human; conditions: total serum HGF after ficlatuzumab administration
# How it was run: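 Peripheral blood for serum total HGF was drawn before treatment and 3 h postinfusion on day 1, predose on days 2, 3, 8 and 22–28, predose and 2 h postinfusion on day 15 of cycle 1, and predose on cycle 3 day 1.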
# HGF = conditions: affinity of ficlatuzumab to HGF; cited from earlier work
# NSCLC xenografts = conditions: cited from earlier work
# [4] = system: phospho‐c‐Met and phospho‐Akt; conditions: NSCLC tumor lysates, alone or in combination; cited from earlier work
# [5] = Ficlatuzumab serum pharmacokinetics; assay type: in vivo, human
# Safety and tolerability = assay type: in vivo, human; conditions: every 2 weeks, plus gefitinib 250 mg/day
# [6] = system: c‐Met‐positive advanced NSCLC; conditions: in combination with erlotinib; cited from earlier work
# [7] = 15 patients receiving monotherapy 20 mg/kg
# [8] = ficlatuzumab 10 mg/kg, Cycle 1, day 1, n = 3
# [9] = ficlatuzumab 20 mg/kg, Cycle 1, day 1, n = 12
# [10] = ficlatuzumab 20 mg/kg, Cycle 4, day 1, n = 6
compound,measurement,setting,value
"COc1cc2ncnc(Nc3ccc(F)c(Cl)c3)c2cc1OCCCN1CCOCC1 [Gefitinib, gefitinib]",Tmax,"[1]; Cycle 1, day 1, n = 12",5.4 h
same,Tmax,"[1]; Cycle 4, day 1, n = 6",9.9 h
Ficlatuzumab: humanized IgG1κ inhibitory monoclonal antibody that binds to HGF and prevents the ligand from activating the c‐Met receptor,ADA result of postficlatuzumab samples,[2]; 41 samples from 14 patients,negative
same,immunogenicity,[2]; any patients during the observation period,not immunogenic
same,TEAE fatigue,[3]; [7],5 patients
same,TEAE hypokalemia,[3]; [7],4 patients
same,TEAE nausea,[3]; [7],4 patients
same,TEAE peripheral edema,[3]; [7],8 patients
same,TEAE vomiting,[3]; [7],5 patients
same,tolerability of the highest administered dose,[3]; ficlatuzumab 20 mg/kg,well tolerated without any dose‐limiting toxicities
same,grade 3/4 TEAE hypokalemia,[3]; ficlatuzumab monotherapy,4 patients
same,recommended phase 2 dose (RP2D) of ficlatuzumab,"[3]; intravenous every 2 weeks, with oral erlotinib 150 mg/day",20 mg/kg
same,highest HGF level observed,serum HGF,≈ 14 ng/mL
same,Kd,HGF,3 pM
same,tumor growth,NSCLC xenografts,inhibits tumor growth
same,phospho‐c‐Met and phospho‐Akt levels,[4],decreased
same,mean trough level of ficlatuzumab,"[5]; beginning of cycle 4, 20 mg/kg cohort, n = 8",413.1 µg/mL
same,Ficlatuzumab drug exposure (Cmax and AUC0–last) versus dose,"[5]; cycle 1, 10 and 20 mg/kg",approximately proportional to dose
same,"AUC0–last (mg·h/mL), mean (SD)",[5]; [8],39.2 (4.5) mg·h/mL
same,"Cmax (μg/mL), mean (SD)",[5]; [8],229 (8.9) μg/mL
same,"t1/2 (Days), mean (SD)",[5]; [8],15.2 (4.7) Days
same,"AUC0–last (mg·h/mL), mean (SD)",[5]; [9],81.3 (16.5) mg·h/mL
same,"Cmax (μg/mL), mean (SD)",[5]; [9],544 (141) μg/mL
same,"t1/2 (Days), mean (SD)",[5]; [9],11.3 (3.2) Days
same,"AUC0–last (mg·h/mL), mean (SD)",[5]; [10],212 (47.3) mg·h/mL
same,"Cmax (μg/mL), mean (SD)",[5]; [10],1070 (220) μg/mL
same,mean half‐life,"[5]; first dose in cycle 1, dose not stated",approximately 15 days
same,recommended phase 2 dose (RP2D) of ficlatuzumab,Safety and tolerability,20 mg/kg
"onartuzumab: c‐Met‐targeted monovalent monoclonal antibody, tested in combination with erlotinib",outcome of the phase 3 study,[6],lack of efficacy
